Reference: ChEMBL document CHEMBL1147809, “Tumor-cell-targeted methionine-enkephalin analogues containing unnatural amino acids: design, synthesis, and in vitro antitumor activity” (2006)
*1 amine or outer side, *2 acyl side, *3 side chain or, on linkers, in order; H or OH if unused. Where a SMILES comes first, the peptide text is derived from it. [ ]: non-standard residue; d: D form. X1 = O=C(C(N[*:1])C1C2CC3CC(C2)CC1C3)[*:2]; X2 = O=C(C1(N[*:1])C2CC3CC(C2)CC1C3)[*:2]

What was measured:
Format in all cases: functional
[1] = tested on: SW-620; experiment: Antiproliferative activity against human SW620 cell line at 10 uM relative to control
Method in brief: (§1)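 Cells from ATCC grown as monolayers in DMEM with 10% FBS, 2 mM glutamine, penicillin/streptomycin, 37 °C, 5% CO2. Seeded at 2 × 10^4 cells/mL, and after 24 h the medium was replaced with fresh medium containing compound (water/10% DMSO stock, PBS working dilutions 10^-3 to 10^-6 M). Exposure was 72 h, then MTT read-out. Growth % = (A_peptide − A_blank)/(A_control − A_blank) × 100, with inhibition taken relative to untreated cells. Values are means of three experiments run in triplicate.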

[2] = tested on: HT-29; experiment: Antiproliferative activity against human HT29 cell line at 100 uM relative to control; method in brief: as §1
[3] = tested on: HEp-2; experiment: Antiproliferative activity against human HEp2 cell line at 1000 uM relative to control; method in brief: as §1
[4] = tested on: SW-620; experiment: Antiproliferative activity against human SW620 cell line at 1 uM relative to control; method in brief: as §1
[5] = tested on: Caco-2; experiment: Antiproliferative activity against human Caco-2 cell line at 10 uM relative to control; method in brief: as §1
[6] = tested on: MCF7; experiment: Antiproliferative activity against human MCF7 cell line at 1 uM relative to control; method in brief: as §1
[7] = tested on: MCF7; experiment: Antiproliferative activity against human MCF7 cell line at 100 uM relative to control; method in brief: as §1
[8] = tested on: HBL; experiment: Antiproliferative activity against human HBL cell line at 100 uM relative to control; method in brief: as §1
[9] = tested on: MCF7; experiment: Antiproliferative activity against human MCF7 cell line at 1000 uM relative to control; method in brief: as §1
[10] = tested on: Caco-2; experiment: Antiproliferative activity against human Caco-2 cell line at 1 uM relative to control; method in brief: as §1
[11] = tested on: HeLa; experiment: Antiproliferative activity against human HeLa cell line at 100 uM relative to control; method in brief: as §1
[12] = tested on: HBL; experiment: Antiproliferative activity against human HBL cell line at 10 uM relative to control; method in brief: as §1
[13] = tested on: HT-29; experiment: Antiproliferative activity against human HT29 cell line at 1000 uM relative to control; method in brief: as §1
[14] = tested on: HeLa; experiment: Antiproliferative activity against human HeLa cell line at 1 uM relative to control; method in brief: as §1
[15] = tested on: HeLa; experiment: Antiproliferative activity against human HeLa cell line at 10 uM relative to control; method in brief: as §1
[16] = tested on: MCF7; experiment: Antiproliferative activity against human MCF7 cell line at 10 uM relative to control
Method in brief: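 MTT assay on monolayer cells grown in DMEM with 10% FBS, 2 mM glutamine, penicillin and streptomycin, at 37 °C in 5% CO2. Cells were plated at 2 × 10^4 cells/mL on day 0. After 24 h the medium was replaced with fresh medium containing compound (working dilutions in PBS from 10% DMSO/water stock), then incubated 72 h. Percent growth inhibition was calculated against untreated cells after blank subtraction. Values are means of three experiments run in triplicate.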

[17] = tested on: HT-29; experiment: Antiproliferative activity against human HT29 cell line at 10 uM relative to control; method in brief: as §1
[18] = tested on: Caco-2; experiment: Antiproliferative activity against human Caco-2 cell line at 100 uM relative to control; method in brief: as §1
[19] = tested on: HEp-2; experiment: Antiproliferative activity against human HEp2 cell line at 100 uM relative to control; method in brief: as §1
[20] = tested on: HBL; experiment: Antiproliferative activity against human HBL cell line at 1000 uM relative to control; method in brief: as §1
[21] = tested on: HBL; experiment: Antiproliferative activity against human HBL cell line at 1 uM relative to control; method in brief: as §1
[22] = tested on: HeLa; experiment: Antiproliferative activity against human HeLa cell line at 1000 uM relative to control; method in brief: as §1
[23] = tested on: Caco-2; experiment: Antiproliferative activity against human Caco-2 cell line at 1000 uM relative to control; method in brief: as §1
[24] = tested on: SW-620; experiment: Antiproliferative activity against human SW620 cell line at 1000 uM relative to control; method in brief: as §1
[25] = tested on: HT-29; experiment: Antiproliferative activity against human HT29 cell line at 1 uM relative to control; method in brief: as §1
[26] = tested on: HEp-2; experiment: Antiproliferative activity against human HEp2 cell line at 10 uM relative to control; method in brief: as §1
[27] = tested on: SW-620; experiment: Antiproliferative activity against human SW620 cell line at 100 uM relative to control; method in brief: as §1
[28] = tested on: HEp-2; experiment: Antiproliferative activity against human HEp2 cell line at 1 uM relative to control; method in brief: as §1

Structure (SMILES)	inhibition at 10 µM [1] [%]	inhibition at 100 µM [2] [%]	inhibition at 1000 µM [3] [%]	inhibition at 1 µM [4] [%]	inhibition at 10 µM [5] [%]	inhibition at 1000 µM [9] [%]	inhibition at 1 µM [10] [%]	inhibition at 100 µM [11] [%]	inhibition at 10 µM [12] [%]	inhibition at 1000 µM [13] [%]	inhibition at 10 µM [15] [%]	inhibition at 10 µM [17] [%]	inhibition at 100 µM [18] [%]	inhibition at 100 µM [19] [%]	inhibition at 1000 µM [20] [%]	inhibition at 1000 µM [22] [%]	inhibition at 1000 µM [23] [%]	inhibition at 1000 µM [24] [%]	inhibition at 1 µM [25] [%]	inhibition at 10 µM [26] [%]	other results
CSCC[C@H](NC(=O)[C@H](Cc1ccccc1)NC(=O)CNC(=O)CNC(=O)[C@@H](N)Cc1ccc(O)cc1)C(=O)O	12.7	16.1	3.3	18.9	6.4	15.4	4.2	12	1	19.3	11.4	15.9	8.4	2.4	10.8	22.3	3.2	19.1	14	4.5	inhibition at 1 µM [6]: 3.6%; inhibition at 100 µM [7]: 7.6%; inhibition at 100 µM [8]: 4.5%; inhibition at 1 µM [14]: 2.3%; inhibition at 10 µM [16]: 4.1%; inhibition at 1 µM [21]: 0.4%; inhibition at 100 µM [27]: 15.3%; inhibition at 1 µM [28]: 5.2%
CSCC[C@H](NC(=O)[C@H](Cc1ccccc1)NC(=O)CNC(=O)C1(NC(=O)[C@@H](N)Cc2ccc(O)cc2)C2CC3CC(C2)CC1C3)C(=O)O (some centres undefined) (H-Y[X2]GFM-OH)	15.5	7.9	36.1	12.2	8.4	22.8	3	13.3	1.4	23.7	10.2	11	18.5	16.8	18.3	28	10.6	29	3.3	10.1	inhibition at 100 µM [8]: 2.4%; inhibition at 1 µM [14]: 4.9%; inhibition at 1 µM [21]: 0.8%; inhibition at 100 µM [27]: 24.7%; inhibition at 1 µM [28]: 1%
N[C@@H](Cc1ccc(O)cc1)C(=O)N[C@@H](C(=O)O)C1C2CC3CC(C2)CC1C3 (some centres undefined)	10	10.5	16.2	10.7	21.4	18.7	22.2	11	4.7	21.8	17.1	8.3	17.5	1.9	7.3	20.5	16	18.7	0.7	4.9	inhibition at 1 µM [6]: 1.6%; inhibition at 100 µM [7]: 7.7%; inhibition at 100 µM [8]: 2.7%; inhibition at 1 µM [14]: 7.2%; inhibition at 10 µM [16]: 2.6%; inhibition at 1 µM [21]: 3%; inhibition at 100 µM [27]: 9.4%; inhibition at 1 µM [28]: 8.5%
N[C@@H](Cc1ccc(O)cc1)C(=O)N[C@H](C(=O)O)C1C2CC3CC(C2)CC1C3 (some centres undefined)	21.9	3.4	21.2	10.5	16.5	17.8	3.7	3.1	3.9	20.8	6.1	8.9	8.4	8.2	7.3	14.8	14.5	17.9	4.9	6.4	inhibition at 100 µM [7]: 1.2%; inhibition at 1 µM [14]: 7.5%; inhibition at 10 µM [16]: 1.1%; inhibition at 100 µM [27]: 11.8%; inhibition at 1 µM [28]: 6.2%
N[C@@H](Cc1ccc(O)cc1)C(=O)N[C@@H](C(=O)NCC(=O)O)C1C2CC3CC(C2)CC1C3 (some centres undefined)	13.5	12.4	26.4	17	6.9	15.6	8.1	11.6	1.2	22.4	11.7	3.8	8.1	12.6	19.4	28.2	8.6	25.3	7.6	4.9	inhibition at 100 µM [8]: 3.3%; inhibition at 1 µM [14]: 11%; inhibition at 100 µM [27]: 13.5%; inhibition at 1 µM [28]: 4.6%
CSCC[C@H](NC(=O)[C@H](Cc1ccccc1)NC(=O)CNC(=O)C(NC(=O)[C@@H](N)Cc1ccc(O)cc1)C1C2CC3CC(C2)CC1C3)C(=O)O (some centres undefined) (H-Y[X1]GFM-OH)	13.1	5.1	44.5	26.4	10.9	29.9	17.7	15.4	4.5	14.5	9.5	6.6	12.1	34.7	23.2	24.1	8.1	38.4	16.2	25.8	inhibition at 100 µM [7]: 9.6%; inhibition at 100 µM [8]: 11.4%; inhibition at 1 µM [14]: 8.5%; inhibition at 1 µM [21]: 2.4%; inhibition at 100 µM [27]: 14.6%; inhibition at 1 µM [28]: 13.7%
N[C@@H](Cc1ccc(O)cc1)C(=O)N[C@H](C(=O)NCC(=O)O)C1C2CC3CC(C2)CC1C3 (some centres undefined)	20.4	9.5	26.7	13.6	4.2	21.2	2.2	9.9	2.9	15.7	7.3	7.4	6.4	18.8	17.9	28.2	6.2	23.4	5.4	2	inhibition at 100 µM [8]: 5.9%; inhibition at 1 µM [14]: 9.8%; inhibition at 1 µM [21]: 1.6%; inhibition at 100 µM [27]: 14.4%; inhibition at 1 µM [28]: 2.7%
N[C@@H](Cc1ccc(O)cc1)C(=O)NC1(C(=O)O)C2CC3CC(C2)CC1C3 (some centres undefined)	16.5	5.4	30.4	12.9	22.7	7.5	3.5	8.2	14	26.5	10	1.6	18.9	24.9	14	36.1	26.4	58.2	9.8	19.7	inhibition at 100 µM [8]: 7.5%; inhibition at 10 µM [16]: 2.4%; inhibition at 1 µM [21]: 6.5%; inhibition at 100 µM [27]: 28.1%; inhibition at 1 µM [28]: 14.2%
CSCC[C@H](NC(=O)[C@H](Cc1ccccc1)NC(=O)CNC(=O)CNC(=O)[C@@H](N)Cc1ccc(O)cc1)C(=O)NC1(C(=O)O)C2CC3CC(C2)CC1C3 (some centres undefined) (H-YGGFM[X2]-OH)	–	–	45	–	11.1	25.9	–	–	70.7	9.2	–	–	–	–	34.4	9.3	47	–	–	3.9	inhibition at 1 µM [6]: 2.2%; inhibition at 100 µM [7]: 6.9%; inhibition at 10 µM [16]: 7.1%; inhibition at 1 µM [21]: 4.1%
